According to ChEMBL document CHEMBL4130527, “New Scaffold for Angiogenesis Inhibitors Discovered by Targeted Chemical Transformations of Wondonin Natural Products” (ACS Med Chem Lett, 2017):
Calls of active or inactive are those of the source. The rule behind the calls is not given here.

What was measured:
HUVEC [1] = assay: Antiangiogenic activity in HUVEC assessed as inhibition of VEGF-induced capillary tube formation after 8 hrs by matrigel based inverted microscopic analysis; format: functional, cell-based; conditions: Homo sapiens
Method in brief: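 HUVECs treated with compound with or without VEGF (50 ng/mL) for 8 h. Intact tubes counted under a microscope, and IC50 calculated against control. Value is the mean IC50 from triplicate experiments.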

HUVEC [2] = assay: Growth inhibition of HUVEC after 24 hrs in presence of VEGF by MTT assay; format: cell-based; conditions: Homo sapiens
Method in brief: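 HUVECs exposed to compound in the presence of VEGF (50 ng/mL) for 24 h, with growth read by MTT assay. Value is the mean IC50 from triplicate experiments.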

HUVEC [3] = assay: Antimigratory activity in HUVEC after 24 hrs by inverted phase contrast light microscopic analysis; format: functional, cell-based; conditions: Homo sapiens
Method in brief: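 Migrated HUVECs counted and compared with VEGF-treated control groups. Statistics by ANOVA with Tukey's test, n = 3.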

[4] = target: Vascular endothelial growth factor receptor 2 (Homo sapiens) (UniProt P35968); assay: Inhibition of VEGFR2 in HUVEC assessed as decrease in VEGF-induced PI3K phosphorylation at Tyr458 residues pretreated for 30 mins followed by VEGF stimulation for 20 mins by Western blot analysis; format: cell-based
Chain of Vascular endothelial growth factor receptor 2 (Homo sapiens) (P35968 whole entry): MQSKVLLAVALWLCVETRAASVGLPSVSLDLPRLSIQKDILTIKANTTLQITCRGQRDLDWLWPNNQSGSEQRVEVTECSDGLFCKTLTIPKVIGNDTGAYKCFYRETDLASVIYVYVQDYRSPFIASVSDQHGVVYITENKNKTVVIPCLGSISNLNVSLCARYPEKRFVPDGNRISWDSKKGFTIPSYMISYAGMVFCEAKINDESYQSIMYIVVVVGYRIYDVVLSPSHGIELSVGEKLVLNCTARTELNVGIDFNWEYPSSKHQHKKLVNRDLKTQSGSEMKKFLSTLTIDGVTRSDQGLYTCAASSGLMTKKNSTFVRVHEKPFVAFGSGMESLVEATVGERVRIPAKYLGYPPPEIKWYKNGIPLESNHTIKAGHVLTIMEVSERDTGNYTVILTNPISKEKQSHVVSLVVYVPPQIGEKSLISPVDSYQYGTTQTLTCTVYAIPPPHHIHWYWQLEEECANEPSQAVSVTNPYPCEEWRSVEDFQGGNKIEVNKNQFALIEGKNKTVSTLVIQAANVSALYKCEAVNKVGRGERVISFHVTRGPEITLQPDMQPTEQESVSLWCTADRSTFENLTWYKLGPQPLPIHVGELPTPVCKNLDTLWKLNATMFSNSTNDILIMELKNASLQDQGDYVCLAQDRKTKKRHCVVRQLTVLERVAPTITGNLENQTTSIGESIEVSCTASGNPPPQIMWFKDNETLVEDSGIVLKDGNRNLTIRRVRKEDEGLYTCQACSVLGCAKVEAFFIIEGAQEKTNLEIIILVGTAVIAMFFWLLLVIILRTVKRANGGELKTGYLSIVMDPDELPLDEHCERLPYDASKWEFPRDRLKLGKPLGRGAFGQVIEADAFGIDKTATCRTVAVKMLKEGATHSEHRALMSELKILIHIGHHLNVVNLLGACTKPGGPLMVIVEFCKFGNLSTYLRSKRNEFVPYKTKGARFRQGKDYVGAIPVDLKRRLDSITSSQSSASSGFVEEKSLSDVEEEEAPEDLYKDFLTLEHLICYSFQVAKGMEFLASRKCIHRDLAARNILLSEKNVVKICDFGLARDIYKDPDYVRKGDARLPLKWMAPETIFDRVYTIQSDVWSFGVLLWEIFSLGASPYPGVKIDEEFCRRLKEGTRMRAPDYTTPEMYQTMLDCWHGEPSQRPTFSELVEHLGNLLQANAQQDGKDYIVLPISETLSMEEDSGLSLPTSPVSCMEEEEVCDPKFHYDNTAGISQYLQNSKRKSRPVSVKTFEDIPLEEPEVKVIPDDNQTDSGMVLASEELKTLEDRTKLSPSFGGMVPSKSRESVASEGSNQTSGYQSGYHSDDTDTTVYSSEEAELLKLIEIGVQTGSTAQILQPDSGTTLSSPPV
Method in brief: (§1)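 HUVECs pretreated with various compound concentrations for 30 min, then stimulated with VEGF (50 ng/mL) for 20 min. Phosphoproteins detected by immunoblot, with β-actin as loading control.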

[5] = target: Vascular endothelial growth factor receptor 2 (Homo sapiens) (UniProt P35968); assay: Inhibition of VEGFR2 in HUVEC assessed as decrease in VEGF-induced AKT phosphorylation at Thr308 residues pretreated for 30 mins followed by VEGF stimulation for 20 mins by Western blot analysis; format: cell-based; method in brief: as §1
[6] = target: Vascular endothelial growth factor receptor 2 (Homo sapiens) (UniProt P35968); assay: Inhibition of VEGFR2 in HUVEC assessed as decrease in VEGF-induced eNOS phosphorylation at Ser1177 residues pretreated for 30 mins followed by VEGF stimulation for 20 mins by Western blot analysis; format: cell-based; method in brief: as §1
[7] = target: Vascular endothelial growth factor receptor 2 (Homo sapiens) (UniProt P35968); assay: Inhibition of VEGF-induced VEGFR2 phosphorylation at Tyr1175 residues in HUVEC pretreated for 30 mins followed by VEGF stimulation for 20 mins by Western blot analysis; format: cell-based; method in brief: as §1
[8] = target: Vascular endothelial growth factor receptor 2 (Homo sapiens) (UniProt P35968); assay: Inhibition of VEGFR2 in HUVEC assessed as decrease in VEGF-induced SRC phosphorylation pretreated for 30 mins followed by VEGF stimulation for 20 mins by Western blot analysis; format: cell-based; method in brief: as §1
[9] = target: Vascular endothelial growth factor receptor 2 (Homo sapiens) (UniProt P35968); assay: Inhibition of VEGFR2 in HUVEC assessed as decrease in VEGF-induced AKT phosphorylation at […] residues pretreated for 30 mins followed by VEGF stimulation for 20 mins by Western blot analysis; format: cell-based; method in brief: as §1
[10] = target: Vascular endothelial growth factor receptor 2 (Homo sapiens) (UniProt P35968); assay: Inhibition of VEGFR2 in HUVEC assessed as decrease in VEGF-induced FAK phosphorylation at Tyr397 residues pretreated for 30 mins followed by VEGF stimulation for 20 mins by Western blot analysis; format: cell-based; method in brief: as §1
HUVEC [11] = assay: Inhibition of integrin in HUVEC assessed as decrease in VEGF-induced SRC/FAK phosphorylation pretreated for 30 mins followed by VEGF stimulation for 20 mins by Western blot analysis; format: cell-based; conditions: Homo sapiens; method in brief: as §1
[12] = target: Casein kinase I isoform alpha (Homo sapiens) (UniProt P48729); assay: Inhibition of human wild type partial length CSNK1A1 (M1 to L301 residues) expressed in mammalian expression system at 10 uM by Kinomescan method relative to control
Chain of Casein kinase I isoform alpha (Homo sapiens) (P48729 2-337 limits assumed): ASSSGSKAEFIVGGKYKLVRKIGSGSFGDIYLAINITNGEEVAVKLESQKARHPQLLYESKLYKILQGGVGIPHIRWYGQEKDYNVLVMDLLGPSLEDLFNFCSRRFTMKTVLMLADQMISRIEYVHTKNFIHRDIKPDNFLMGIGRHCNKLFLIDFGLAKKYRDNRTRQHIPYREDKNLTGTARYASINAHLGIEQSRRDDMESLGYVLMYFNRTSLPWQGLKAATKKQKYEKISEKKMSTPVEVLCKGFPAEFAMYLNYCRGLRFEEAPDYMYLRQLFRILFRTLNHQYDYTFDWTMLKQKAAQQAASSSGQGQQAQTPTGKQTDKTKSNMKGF
Method in brief: (§2)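 Compound tested at 10 μM in a KINOMEscan binding panel of 30 kinases. Activity taken from binding between each kinase and its corresponding ligand.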

[13] = target: T1, Protein kinase C iota type (Homo sapiens) (UniProt P41743); assay: Inhibition of human wild type partial length PRKCI (H215 to V587 residues) expressed in mammalian expression system at 10 uM by Kinomescan method relative to control; method in brief: as §2
T1 sequence (whole entry): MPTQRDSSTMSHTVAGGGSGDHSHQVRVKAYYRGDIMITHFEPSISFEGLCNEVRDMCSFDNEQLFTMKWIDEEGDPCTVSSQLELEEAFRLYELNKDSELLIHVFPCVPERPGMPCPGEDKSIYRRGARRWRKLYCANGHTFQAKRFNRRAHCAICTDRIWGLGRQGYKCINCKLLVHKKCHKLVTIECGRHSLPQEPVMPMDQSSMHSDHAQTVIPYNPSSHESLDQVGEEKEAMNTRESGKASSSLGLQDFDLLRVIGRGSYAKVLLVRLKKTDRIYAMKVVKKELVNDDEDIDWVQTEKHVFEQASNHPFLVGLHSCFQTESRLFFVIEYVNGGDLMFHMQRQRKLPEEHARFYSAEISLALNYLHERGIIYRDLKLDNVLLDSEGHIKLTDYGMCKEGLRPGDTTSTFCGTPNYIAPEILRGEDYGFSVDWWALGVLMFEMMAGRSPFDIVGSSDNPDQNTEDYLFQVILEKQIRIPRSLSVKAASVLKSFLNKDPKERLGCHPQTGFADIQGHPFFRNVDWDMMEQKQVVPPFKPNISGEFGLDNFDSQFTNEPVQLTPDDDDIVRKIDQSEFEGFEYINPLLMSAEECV

[14] = target: Dual specificity mitogen-activated protein kinase kinase 1 (Homo sapiens) (UniProt Q02750); assay: Inhibition of human wild type partial length MEK1 (M1 to V393 residues) expressed in mammalian expression system at 10 uM by Kinomescan method relative to control; method in brief: as §2
Chain of Dual specificity mitogen-activated protein kinase kinase 1 (Homo sapiens) (Q02750 whole entry, the tested form may be a part): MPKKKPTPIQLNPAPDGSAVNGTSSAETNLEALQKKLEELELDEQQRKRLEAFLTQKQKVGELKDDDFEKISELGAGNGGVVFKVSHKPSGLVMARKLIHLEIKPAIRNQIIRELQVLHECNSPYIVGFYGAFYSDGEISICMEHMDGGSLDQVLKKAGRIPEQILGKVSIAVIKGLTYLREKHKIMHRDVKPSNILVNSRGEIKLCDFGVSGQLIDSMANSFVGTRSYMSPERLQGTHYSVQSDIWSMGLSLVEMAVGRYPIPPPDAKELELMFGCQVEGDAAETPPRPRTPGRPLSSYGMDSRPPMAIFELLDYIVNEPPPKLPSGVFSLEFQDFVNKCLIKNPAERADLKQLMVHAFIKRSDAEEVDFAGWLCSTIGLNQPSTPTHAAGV

Danio rerio [15] = species: Danio rerio; assay: Antiangiogenic activity in transgenic zebrafish flk:EGFP embryo model of DR-mimic hyaloid vessels in larval eye lenses assessed as inhibition of high glucose induced increase in hyaloid vessel diameter pretreated with glucose 3 days post fertilization for 3 days followed by compound addition measured 6 days post fertilization by fluorescence microscopy; format: functional, organism-based
Method in brief: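 Transgenic flk:EGFP zebrafish embryos at 3 dpf exposed to 130 mM glucose for 3 days to induce DR-mimic hyaloid vessels, with compound at varying concentrations. Hyaloid vessel diameter measured near the optic disc in isolated eye lenses; primary branch number compared with high-glucose controls. ANOVA with Tukey's test, n = 3.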

Danio rerio [16] = species: Danio rerio; assay: Toxicity in transgenic zebrafish flk:EGFP embryo model of DR-mimic hyaloid vessels in larval eye lenses measured 6 days post fertilization; format: organism-based; conditions: in vivo, 144 h
[17] = Apparent permeability from apical to basolateral side in MDCK cells at 10 uM by LC-MS/MS analysis; format: ADME, cell-based, Canis lupus familiaris; conditions: dog
Method in brief: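 Apparent permeability coefficient (Papp, A-B) measured across MDCK cell monolayers.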

[18] = Stability in human plasma assessed as parent compound remaining at 10 uM after 30 mins by LC-MS/MS analysis; format: ADME, cell-free; conditions: read-out: Stability
Method in brief: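 Parent compound remaining after 30 min incubation in human plasma.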

[19] = Metabolic stability in human liver microsomes assessed as parent compound remaining at 1 uM preincubated for 5 mins followed by NADPH addition measured after 30 mins by LC-MS/MS analysis; format: ADME, microsome; conditions: read-out: Stability
Method in brief: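 Parent compound remaining after 30 min incubation with human liver microsomes.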

Row | Compound | IC50 (HUVEC [1]) | IC50 (HUVEC [2]) | also measured
1 | CCc1ccc2nc(C(c3ccc(O)c(O)c3)n3cc(CCN(C)C)nn3)oc2c1 (configuration not stated) | > 20 µM | > 100 µM | –
2 | CCc1ccc2nc(C(c3ccc(OC)c(OC)c3)n3cc(CCN4CCOCC4)nn3)sc2c1 (configuration not stated) | 3.93 µM | > 100 µM | –
3 | CCCNCCc1cn(C(c2ccc(OC)c(OC)c2)c2nc3ccc(CC)cc3s2)nn1 (configuration not stated) | 1.39 µM | 38.6 µM | –
4 | CCc1ccc2nc(C(c3ccc(OC)c(OC)c3)n3cc(CCN(C)C)nn3)sc2c1 (configuration not stated) | 8.27 µM | 93.5 µM | –
5 | CCc1ccc2cc(C(c3ccc(O)c(O)c3)n3cc(CCN(C)C)nn3)oc2c1 (configuration not stated) | 6.1 µM | 22 µM | –
6 | CCN(CC)CCNC(=O)c1c(C)[nH]c(/C=C2\C(=O)Nc3ccc(F)cc32)c1C [SUNITINIB] | 0.546 µM | 9.92 µM | –
7 | CCc1ccc2nc(C(c3ccc(OC)c(OC)c3)n3cc(CCN4CCCC4)nn3)sc2c1 (configuration not stated) | 2.84 µM | 70.3 µM | –
8 | CCc1ccc2nc(C(c3ccc(OC)c(OC)c3)n3cc(CCN4CCCCC4)nn3)sc2c1 (configuration not stated) | 0.631 µM | 47.5 µM | inhibition (HUVEC [1]): Dose-dependent effect; Activity (HUVEC [3]): Dose-dependent effect; inhibition [4]: Active; inhibition [5]: Active; inhibition [6]: Active; inhibition [7]: Active; inhibition [8]: Active; inhibition [9]: Active; inhibition [10]: Active; inhibition (HUVEC [11]): Active; inhibition [12]: > 40%; inhibition [13]: > 40%; inhibition [14]: > 40%; inhibition (Danio rerio [15]): Dose-dependent effect; Activity (Danio rerio [16]): Non-Toxic; Papp A→B at 10 µM [17]: 11 ×10⁻⁶ cm/s; remaining at 0.5 h, 10 µM [18]: 95%; remaining at 0.5 h, 1 µM [19]: 31%
9 | CCc1ccc2nc(C(c3ccc(O)c(O)c3)n3cc(CCN(C)C)nn3)sc2c1 (configuration not stated) | 3.04 µM | 37.3 µM | –
10 | CCc1ccc2c(c1)OC(C(c1ccc(O)c(O)c1)n1cc(CCN(C)C)nn1)O2 (configuration not stated) | 28 µM | 95.9 µM | –
11 | CCc1ccc2nc(C(c3ccc(OC)c(OC)c3)n3cc(CCNC4CCCC4)nn3)sc2c1 (configuration not stated) | 1.02 µM | 19.4 µM | –
12 | CN(C)CCc1cn(C(c2ccc(O)c(O)c2)C2Oc3ccc(/C=C/OS(=O)(=O)O)cc3O2)cn1 (configuration not stated) | 42.8 µM | > 100 µM | –
